From ChEMBL document CHEMBL2074537, “Interaction of 31 beta-lactam antibiotics with the H+/peptide symporter PEPT2: analysis of affinity constants and comparison with PEPT1” (Eur J Pharm Biopharm, 2005)
Where “and” joins values, the source holds several entries; their conditions need not be identical. Identical values can stand only once.

Tests used:
[1] = target: T1, Solute carrier family 15 member 2 (Rattus norvegicus, UniProt Q63424); assay: TP_TRANSPORTER: inhibition of Gly-Sar uptake (pH6.0) in SKPT cells; format: functional, cell-based
T1 sequence (Q63424 whole entry): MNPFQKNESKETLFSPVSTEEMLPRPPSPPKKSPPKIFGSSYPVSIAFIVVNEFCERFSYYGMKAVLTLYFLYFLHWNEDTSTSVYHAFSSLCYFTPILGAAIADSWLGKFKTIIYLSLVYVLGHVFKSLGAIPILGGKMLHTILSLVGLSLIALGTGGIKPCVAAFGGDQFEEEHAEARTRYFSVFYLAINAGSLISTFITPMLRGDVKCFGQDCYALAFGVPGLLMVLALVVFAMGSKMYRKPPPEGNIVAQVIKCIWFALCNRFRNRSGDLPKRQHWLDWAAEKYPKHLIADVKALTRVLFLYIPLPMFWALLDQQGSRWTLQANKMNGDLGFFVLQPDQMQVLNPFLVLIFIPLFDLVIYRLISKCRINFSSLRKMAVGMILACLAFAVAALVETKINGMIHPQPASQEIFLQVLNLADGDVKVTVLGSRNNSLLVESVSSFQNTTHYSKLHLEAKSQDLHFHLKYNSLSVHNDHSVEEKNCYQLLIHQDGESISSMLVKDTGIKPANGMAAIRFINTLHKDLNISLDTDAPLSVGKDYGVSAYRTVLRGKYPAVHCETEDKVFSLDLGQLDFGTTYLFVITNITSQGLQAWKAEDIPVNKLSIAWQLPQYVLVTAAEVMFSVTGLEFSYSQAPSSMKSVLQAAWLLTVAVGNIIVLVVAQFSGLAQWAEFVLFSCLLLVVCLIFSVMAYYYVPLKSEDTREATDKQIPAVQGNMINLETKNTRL
How it was run: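 Rat SKPT renal proximal tubule cells were seeded and used 4 days later. Cells were given ice-cold washes, lysed and counted by scintillation, with protein by Bradford. Non-saturable uptake was taken with 10 mM Gly-Sar.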

[2] = target: T2, Solute carrier family 15 member 1 (Homo sapiens, UniProt P46059); assay: TP_TRANSPORTER: inhibition of Gly-Sar uptake (pH6.0) in Caco-2 cells; format: functional, cell-based
T2 sequence (P46059 whole entry): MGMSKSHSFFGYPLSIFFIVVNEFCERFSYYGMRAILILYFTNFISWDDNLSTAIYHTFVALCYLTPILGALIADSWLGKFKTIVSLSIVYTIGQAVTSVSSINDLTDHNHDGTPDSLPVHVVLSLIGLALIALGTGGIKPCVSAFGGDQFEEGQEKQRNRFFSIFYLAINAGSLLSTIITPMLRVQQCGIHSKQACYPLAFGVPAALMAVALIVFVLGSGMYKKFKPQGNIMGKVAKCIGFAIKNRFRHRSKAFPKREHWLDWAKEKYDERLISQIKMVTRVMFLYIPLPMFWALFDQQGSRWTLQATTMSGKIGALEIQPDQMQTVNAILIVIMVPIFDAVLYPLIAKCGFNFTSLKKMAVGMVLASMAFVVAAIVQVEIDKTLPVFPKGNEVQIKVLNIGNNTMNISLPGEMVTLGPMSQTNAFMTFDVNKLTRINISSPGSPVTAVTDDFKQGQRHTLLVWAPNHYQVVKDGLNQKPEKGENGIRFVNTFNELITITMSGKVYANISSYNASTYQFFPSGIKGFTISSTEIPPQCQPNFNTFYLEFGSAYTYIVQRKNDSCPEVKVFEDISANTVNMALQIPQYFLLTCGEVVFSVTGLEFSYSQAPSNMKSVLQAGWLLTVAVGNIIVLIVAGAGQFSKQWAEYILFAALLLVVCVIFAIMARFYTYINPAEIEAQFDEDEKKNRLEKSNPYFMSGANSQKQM

Row | SMILES | Ki [1] | Ki [2]
1 | CC1(C)S[C@@H]2[C@H](N)C(=O)N2[C@H]1C(=O)O | 19 mM | > 30 mM
2 | CC(=O)OCC1=C(C(=O)O)N2C(=O)[C@@H](N)[C@H]2SC1 | 4.9 mM | > 10 mM
3 | CO/N=C(\C(=O)N[C@@H]1C(=O)N2C(C(=O)[O-])=C(C[N+]3(C)CCCC3)CS[C@H]12)c1csc(N)n1 | 11.4 mM | > 30 mM
4 | CC1(C)S[C@@H]2[C@H](NC(=O)[C@H](N)c3ccc(O)cc3)C(=O)N2[C@H]1C(=O)O [AMOXICILLIN] | 0.43 mM | > 10 mM
5 | N[C@@H](C(=O)N[C@@H]1C(=O)N2C(C(=O)O)=C(Cl)CS[C@H]12)c1ccccc1 [CEFACLOR ANHYDROUS] | – | > 10 mM
6 | CC1=C(C(=O)O)N2C(=O)[C@@H](NC(=O)[C@H](N)c3ccc(O)cc3)[C@H]2SC1 [CEFADROXIL] | – | 7.2 mM
7 | Cn1nnnc1SCC1=C(C(=O)O)N2C(=O)[C@@H](NC(=O)[C@H](O)c3ccccc3)[C@H]2SC1 [CEFAMANDOLE] | 2.8 mM | 8.1 mM
8 | C=CC1=C(C(=O)O)N2C(=O)[C@@H](NC(=O)/C(=N\OCC(=O)O)c3csc(N)n3)[C@H]2SC1 [CEFIXIME] | 2.6 mM | 12 mM
9 | CO[C@@]1(NC(=O)CSCC#N)C(=O)N2C(C(=O)O)=C(CSc3nnnn3C)CS[C@@H]21 [CEFMETAZOLE] | 4.3 mM | 28 mM
10 | CO/N=C(\C(=O)N[C@@H]1C(=O)N2C(C(=O)O)=C(CSc3nc(C)c(CC(=O)O)s3)CS[C@H]12)c1csc(N)n1 [CEFODIZIME] | 9 mM | 22 mM
11 | CO/N=C(\C(=O)N[C@@H]1C(=O)N2C(C(=O)O)=C(COC(C)=O)CS[C@H]12)c1csc(N)n1 [CEFOTAXIME] | 20 mM | > 30 mM
12 | CO/N=C(\C(=O)N[C@@H]1C(=O)N2C(C(=O)[O-])=C(C[n+]3cccc4c3CCC4)CS[C@H]12)c1csc(N)n1 [CEFPIROME] | 9.5 mM | > 30 mM
13 | NC(=O)c1cc[n+](CC2=C(C(=O)O)N3C(=O)[C@@H](NC(=O)[C@@H](c4ccccc4)S(=O)(=O)[O-])[C@H]3SC2)cc1 [CEFSULODIN] | > 30 mM | > 30 mM
14 | CC(C)(O/N=C(\C(=O)N[C@@H]1C(=O)N2C(C(=O)[O-])=C(C[n+]3ccccc3)CS[C@H]12)c1csc(N)n1)C(=O)O [CEFTAZIDIME] | > 10 mM | > 10 mM
15 | Nc1nc(/C(=C/CC(=O)O)C(=O)N[C@@H]2C(=O)N3C(C(=O)O)=CCS[C@H]23)cs1 [CEFTIBUTEN] | 0.28 mM | 0.34 mM
16 | CO/N=C(\C(=O)N[C@@H]1C(=O)N2C(C(=O)O)=C(CSc3nc(=O)c(=O)[nH]n3C)CS[C@H]12)c1csc(N)n1 [CEFTRIAXONE] | > 20 mM | > 30 mM
17 | CO/N=C(\C(=O)N[C@@H]1C(=O)N2C(C(=O)O)=C(COC(N)=O)CS[C@H]12)c1ccco1 [CEFUROXIME] | > 0.003 mM and 12.6 mM | > 5 mM and 26 mM
18 | CC1=C(C(=O)O)N2C(=O)[C@@H](NC(=O)[C@H](N)c3ccccc3)[C@H]2SC1 [CEPHALEXIN ANHYDROUS] | 0.075 mM | –
19 | O=C(Cc1cccs1)N[C@@H]1C(=O)N2C(C(=O)[O-])=C(C[n+]3ccccc3)CS[C@H]12 [CEPHALORIDINE] | 8.5 mM | > 30 mM
20 | CC(=O)OCC1=C(C(=O)O)N2C(=O)[C@@H](NC(=O)Cc3cccs3)[C@H]2SC1 [CEPHALOTHIN] | 8.3 mM | > 10 mM
21 | CC(=O)OCC1=C(C(=O)O)N2C(=O)[C@@H](NC(=O)CSc3ccncc3)[C@H]2SC1 [CEPHAPIRIN] | > 10 mM | > 10 mM
22 | CC1=C(C(=O)O)N2C(=O)[C@@H](NC(=O)[C@H](N)C3=CCC=CC3)[C@H]2SC1 [CEPHRADINE] | 0.065 mM | 9.8 mM
23 | Cc1onc(-c2ccccc2Cl)c1C(=O)N[C@@H]1C(=O)N2[C@@H]1SC(C)(C)[C@@H]2C(=O)O [CLOXACILLIN] | 0.95 mM | 3 mM
24 | CC1(C)S[C@@H]2[C@H](NC(=O)C3(N)CCCCC3)C(=O)N2[C@H]1C(=O)O [CYCLACILLIN] | 0.044 mM | 0.5 mM
25 | Cc1onc(-c2c(Cl)cccc2Cl)c1C(=O)N[C@@H]1C(=O)N2[C@@H]1SC(C)(C)[C@@H]2C(=O)O [DICLOXACILLIN] | 0.42 mM | 7.2 mM
26 | C=N[C@@H](C(=O)N[C@@H]1C(=O)N2[C@@H]1SC(C)(C)[C@@H]2C(=O)O)c1ccccc1 [METAMPICILLIN] | 0.73 mM | 12.7 mM
27 | CO[C@@]1(NC(=O)C(C(=O)O)c2ccc(O)cc2)C(=O)N2C(C(=O)O)=C(CSc3nnnn3C)CO[C@@H]21 (some centres undefined) [MOXALACTAM] | 0.087 mM | 12.3 mM
28 | Cc1onc(-c2ccccc2)c1C(=O)N[C@@H]1C(=O)N2[C@@H]1SC(C)(C)[C@@H]2C(=O)O [OXACILLIN] | 3.3 mM | 12 mM
29 | CC1(C)S[C@@H]2[C@H](NC(=O)Cc3ccccc3)C(=O)N2[C@H]1C(=O)O [PENICILLIN G] | – | > 30 mM
